Published values from different studies.
Compare with care: the assays were run in different laboratories.
Cell line: A549
Observed: cell growth or viability

The IC50 of `O=C(O)CCCC/C=C\CCCc1ccccc1` is reported as 61 µM (MTS).
With `O=C1OC2(c3cc(I)c(O)c(I)c3Oc3c2cc(I)c(O)c3I)c2c(Cl)c(Cl)c(Cl)c(Cl)c21` the CC50 was greater than 200 µM (CCK-8; 48 h).
For `CN(Cc1cnc2nc(N)nc(N)c2n1)c1ccc(C(=O)N2CCCCC2)cc1`, the GI50 was 34.9 µM (ATP luminescence).
With `O=C1OC2(c3ccccc31)c1ccc(O)c(Br)c1Oc1c2ccc(O)c1Br` the CC50 was greater than 200 µM (CCK-8; 48 h).
`COc1ccc(S(=O)(=O)ON=C2C=C(C)C(=O)C(C)=C2)cc1` has a CC50 of greater than 30 µM.
`O=C(O)c1ccc2c(c1)C(=O)OC21c2ccc(O)cc2Oc2cc(O)ccc21` gave a CC50 of greater than 200 µM (CCK-8; 48 h).
For `CCCCCCCCCC#CCCCCC(=O)O`, the IC50 was 16 µM (MTS; 24 h).
`C=C(C)[C@H](CC=C(C)C)Cc1c(O)cc(OC)c(C(=O)/C=C/c2ccc(O)cc2O)c1O` gave an IC50 of 57.1 µM (MTT).
With `CC(C)=CCc1c(O)c(CC=C(C)C)c2occ(-c3ccc(O)cc3)c(=O)c2c1O` the viability was 121% (MTT; 100 µg/mL).
`O=C1OC2(c3ccc(O)cc3Oc3cc(O)ccc32)c2ccc(NC(=S)NCCS)cc21` has a CC50 of greater than 200 µM (CCK-8; 48 h).
`Nc1nc(N)c2nc(CNc3cccc4ccccc34)cnc2n1` has a GI50 of 1.29 µM (ATP luminescence).
`C=C(C)[C@H](CC=C(C)C)Cc1c(O)cc(O)c2c1O[C@H](c1ccccc1O)CC2=O` has an IC50 of 36.1 µM (MTT; 48 h).
For `O=C1OC2(c3cc(Cl)c(O)cc3Oc3cc(O)c(Cl)cc32)c2ccccc21`, the CC50 was greater than 200 µM (CCK-8; 48 h).
With `COc1cc2oc(-c3ccc(O)cc3O)c(CC=C(C)C)c(=O)c2c(O)c1/C=C/C(C)C` the CC50 was 38 µM (crystal violet; 72 h).
`CCN(Cc1cnc2nc(N)nc(N)c2n1)c1ccc(C(=O)c2ccccc2)cc1` gave a GI50 of 0.23 µM (ATP luminescence).
